The text below walks through data of ChEMBL document CHEMBL2176874, “1-(sulfonyl)-5-(arylsulfonyl)indoline as activators of the tumor cell specific M2 isoform of pyruvate kinase” (Bioorg Med Chem Lett, 2012).

Each structure is given as a SMILES string. Calls of active or inactive are those of the source. The rule behind the calls is not given here.

The target of data set [1] is Pyruvate kinase PKM (Homo sapiens) (UniProt P14618). The experiment in a line: Activation of human pyruvate kinase M2 using phosphoenolpyruvate as substrate by kinaseGlo assay relative to control. Summed up: (§1)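 Cell-free enzymatic pyruvate kinase activity assay. Maximal activation is expressed as the percentage rise in enzyme activity above basal level, with 0% set as enzyme activity without compound.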
A general note: In Kinase-Glo more light means more ATP remaining.

For data set [2] the target is unchanged. The experiment in a line: Activation of human pyruvate kinase M2 using phosphoenolpyruvate as substrate assessed as concentration required for 50% activation by kinaseGlo assay.
Data set [3] can be described thus: Serum protein binding in human at 1 uM after 5 hrs by LC-MS/MS analysis. Type of data set: ADME, cell-free. Particulars: read-out: PB (converted).
A short description of data set [4]: Efflux ratio of apparent permeability from basal to apical to apical to basal side of human Caco2 cells at 10 uM after 90 mins by LC-MS/MS analysis. Particulars: Caco-2. Background: Passage across Caco-2 layers is used to estimate intestinal permeability.
The nature of data set [5]: Apparent permeability from basal to apical side of human Caco2 cells at 10 uM after 90 mins by LC-MS/MS analysis. Particulars: Caco-2.
Data set [6] in a line: Apparent permeability from apical to basal side of human Caco2 cells at 10 uM after 90 mins by LC-MS/MS analysis. Particulars: Caco-2.
Data set [7] can be described thus: Half life in human liver microsomes at 1 uM by LC-MS/MS analysis. For orientation: Microsomes from liver hold many membrane-bound enzymes, among them those of drug oxidation.
The next data set addresses hERG (KCNH2) (Homo sapiens, UniProt Q12809). The experiment in a line: Inhibition of human ERG expressed in CHO cells at 1 uM measured up to 3 mins by whole cell patch clamp assay. It counts as cell-based. The following applies: CHO cells expressing human ERG.
Data set [8] has as its target Pyruvate kinase PKLR (Homo sapiens) (UniProt P30613). The experiment in a line: Activation of human pyruvate kinase R using phosphoenolpyruvate as substrate by kinaseGlo assay relative to control. Summed up: as §1
Data set [9] shares this target. The experiment in a line: Activation of human pyruvate kinase R using phosphoenolpyruvate as substrate assessed as concentration required for 50% activation by kinaseGlo assay.
Data set [10] shares this target. The experiment in a line: Activation of human pyruvate kinase L using phosphoenolpyruvate as substrate by kinaseGlo assay relative to control. The method, boiled down:
as §1

The target is the same in data set [11]. The experiment in a line: Activation of human pyruvate kinase L using phosphoenolpyruvate as substrate assessed as concentration required for 50% activation by kinaseGlo assay.
Data set [12] deals with Pyruvate kinase PKM (Homo sapiens) (UniProt P14618). The experiment in a line: Activation of human pyruvate kinase M1 using phosphoenolpyruvate as substrate by kinaseGlo assay relative to control. The method, boiled down:
as §1

Data set [13] shares this target. The experiment in a line: Activation of human pyruvate kinase M1 using phosphoenolpyruvate as substrate by kinaseGlo assay.

A word on the efflux ratio: it is the permeability from basolateral to apical divided by that in the opposite direction, in the common usage. By Papp B→A is commonly meant the apparent permeability from the basolateral to the apical side of a cell layer. By Papp A→B is commonly meant how fast a substance crosses the layer from the apical side. One may read the half-life as the time in which the quantity being followed falls by half. A low value points to rapid decline. As usually defined, the inhibition is the change of the read-out against control, counted positive when it falls. Low readings indicate a response near the control, high ones a response far below the control.

Chain of Pyruvate kinase PKM (Homo sapiens) (P14618 2-531 limits assumed): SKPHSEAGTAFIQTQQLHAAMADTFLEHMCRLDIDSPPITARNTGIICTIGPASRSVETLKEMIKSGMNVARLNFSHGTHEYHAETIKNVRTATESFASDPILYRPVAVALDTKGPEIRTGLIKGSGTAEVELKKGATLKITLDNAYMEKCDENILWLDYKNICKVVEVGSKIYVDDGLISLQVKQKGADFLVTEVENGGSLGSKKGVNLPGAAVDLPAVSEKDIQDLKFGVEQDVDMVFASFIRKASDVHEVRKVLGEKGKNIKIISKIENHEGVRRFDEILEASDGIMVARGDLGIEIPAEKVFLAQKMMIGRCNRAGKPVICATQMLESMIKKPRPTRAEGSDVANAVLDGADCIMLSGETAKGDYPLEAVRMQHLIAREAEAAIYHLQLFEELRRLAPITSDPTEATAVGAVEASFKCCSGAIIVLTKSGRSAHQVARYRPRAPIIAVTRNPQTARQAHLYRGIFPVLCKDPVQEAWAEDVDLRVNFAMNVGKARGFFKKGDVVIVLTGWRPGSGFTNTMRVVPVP
Chain of Pyruvate kinase PKLR (Homo sapiens) (P30613 whole entry, looked up): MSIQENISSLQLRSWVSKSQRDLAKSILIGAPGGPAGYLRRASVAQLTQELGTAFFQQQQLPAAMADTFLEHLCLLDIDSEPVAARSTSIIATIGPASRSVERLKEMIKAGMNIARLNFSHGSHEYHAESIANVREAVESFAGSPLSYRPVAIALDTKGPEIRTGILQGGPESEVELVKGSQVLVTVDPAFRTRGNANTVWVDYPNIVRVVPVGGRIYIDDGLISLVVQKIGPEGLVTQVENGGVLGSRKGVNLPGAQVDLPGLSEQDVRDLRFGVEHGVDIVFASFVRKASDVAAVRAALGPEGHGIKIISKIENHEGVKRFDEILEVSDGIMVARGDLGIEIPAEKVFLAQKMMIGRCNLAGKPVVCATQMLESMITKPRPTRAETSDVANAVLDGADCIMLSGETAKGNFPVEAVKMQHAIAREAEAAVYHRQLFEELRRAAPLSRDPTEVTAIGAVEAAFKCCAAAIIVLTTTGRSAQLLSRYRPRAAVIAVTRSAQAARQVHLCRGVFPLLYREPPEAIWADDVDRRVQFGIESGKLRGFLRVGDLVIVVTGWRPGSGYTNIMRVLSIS
Chain of hERG (KCNH2) (Q12809 whole entry): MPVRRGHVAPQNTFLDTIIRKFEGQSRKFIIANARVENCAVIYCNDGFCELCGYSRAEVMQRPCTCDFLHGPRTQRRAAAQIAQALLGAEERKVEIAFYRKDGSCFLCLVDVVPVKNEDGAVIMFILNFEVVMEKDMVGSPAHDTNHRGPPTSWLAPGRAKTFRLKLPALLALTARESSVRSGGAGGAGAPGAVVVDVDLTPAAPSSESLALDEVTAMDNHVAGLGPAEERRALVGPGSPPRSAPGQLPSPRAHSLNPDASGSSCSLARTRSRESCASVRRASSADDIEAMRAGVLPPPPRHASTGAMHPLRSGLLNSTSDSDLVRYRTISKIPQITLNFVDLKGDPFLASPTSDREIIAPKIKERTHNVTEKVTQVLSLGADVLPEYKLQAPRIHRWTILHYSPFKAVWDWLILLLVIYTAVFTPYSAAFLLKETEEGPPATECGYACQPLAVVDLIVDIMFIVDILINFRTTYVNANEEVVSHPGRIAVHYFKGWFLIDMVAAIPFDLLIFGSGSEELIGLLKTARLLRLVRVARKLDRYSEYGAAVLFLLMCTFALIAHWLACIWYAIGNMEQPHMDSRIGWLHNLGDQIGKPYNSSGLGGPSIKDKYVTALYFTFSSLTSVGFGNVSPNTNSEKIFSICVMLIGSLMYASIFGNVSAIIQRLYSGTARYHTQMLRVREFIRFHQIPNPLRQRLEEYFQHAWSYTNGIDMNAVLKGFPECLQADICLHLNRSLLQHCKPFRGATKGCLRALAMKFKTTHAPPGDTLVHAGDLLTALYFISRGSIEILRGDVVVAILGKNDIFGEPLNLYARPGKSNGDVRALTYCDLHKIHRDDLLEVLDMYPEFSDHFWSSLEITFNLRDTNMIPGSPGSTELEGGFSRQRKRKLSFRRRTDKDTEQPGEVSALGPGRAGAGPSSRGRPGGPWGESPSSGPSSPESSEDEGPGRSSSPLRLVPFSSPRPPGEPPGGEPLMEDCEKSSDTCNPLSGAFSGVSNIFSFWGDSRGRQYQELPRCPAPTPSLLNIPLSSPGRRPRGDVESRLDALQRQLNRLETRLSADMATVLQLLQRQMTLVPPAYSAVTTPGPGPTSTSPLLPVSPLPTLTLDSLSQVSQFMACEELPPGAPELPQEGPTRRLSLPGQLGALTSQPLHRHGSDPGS

As to `CC1Cc2cc(S(=O)(=O)c3ccc4c(c3)OCCO4)ccc2N1S(=O)(=O)c1ccc(F)cc1` (racemic), the max activation in [1] stood at 159%. Besides, the Activity in [2] came out at 0.6 µM.
For `CC1Cc2cc(S(=O)(=O)Nc3ccc4c(c3)OCCO4)ccc2N1S(C)(=O)=O` (racemic), in that order: 25.5% and 51 µM.
For `COc1cccc(S(=O)(=O)N2c3ccc(S(=O)(=O)c4ccc5c(c4)OCCO5)cc3CC2C)c1` (racemic), in that order: 119% and 0.8 µM.
On to `Cc1cn(S(C)(=O)=O)c2ccc(S(=O)(=O)c3ccc4c(c3)OCCO4)cc12`, for which, in data set [1], the max activation came to 154%. For the same compound, the Activity in data set [2] worked out at 2.72 µM.
In the same order, the values of `CS(=O)(=O)N1CCCc2cc(S(=O)(=O)c3ccc4c(c3)OCCO4)ccc21` are 152% and 2.3 µM.
For `CCS(=O)(=O)N1CCc2cc(C(=O)CSc3cccc(OC)c3)ccc21`, in that order: 110% and 2.4 µM.
On to `CCN(c1ccc(S(=O)(=O)c2ccc3c(c2)OCCO3)cc1)S(C)(=O)=O`, for which the max activation in data set [1] was 100%. Besides, in data set [2], the Activity came out at 41 µM.
In the same order, the values of `CS(=O)(=O)n1ccc2cc(S(=O)(=O)c3ccc4c(c3)OCCO4)ccc21` are 98% and 0.023 µM.
In the same order, the values of `CC1Cc2cc(S(=O)(=O)c3ccc4c(c3)OCCO4)ccc2N1S(=O)(=O)c1c(F)cccc1F` (racemic) are 168% and 0.5 µM.
For `CC(C)N(c1ccc(S(=O)(=O)c2ccc3c(c2)OCCO3)cc1)S(C)(=O)=O`, in that order: 194% and 2.8 µM.
In turn, `CC1Cc2cc(S(=O)(=O)c3ccc4c(c3)OCCO4)ccc2N1S(C)(=O)=O` (racemic) registered a max activation in data set [1] of 148%. Also, in data set [2], the Activity stood at 2 µM. Also, in data set [3], the fraction unbound at 5 h, 1 µM was 0.075. For the same compound, the efflux ratio at 1.5 h, 10 µM in data set [4] came to 0.59. In data set [5], the basolateral-to-apical permeability (Papp B→A) at 1.5 h, 10 µM was found to be 12.1 ×10⁻⁶ cm/s. Also, the Papp A→B at 1.5 h, 10 µM in [6] was determined as 20.4 ×10⁻⁶ cm/s. The same compound came in with a half-life at 1 µM in data set [7] (liver microsomes) of 31.5 min.
Take `CCS(=O)(=O)N1CCc2cc(C(=O)CSc3ccc4c(c3)OCCCO4)ccc21`: the max activation in data set [1] turned out to be 149%. For the same compound, the Activity in data set [2] came to 0.51 µM. This compound gave a half-life at 1 µM in data set [7] (liver microsomes) of 1.4 min.
Take `CS(=O)(=O)N1CCCc2cc(C(=O)CSc3ccc4c(c3)OCCO4)ccc21`: the max activation in [1] was determined as 107%. The Activity in data set [2] came to 1.3 µM.
For the compound `O=S(=O)(c1ccc2c(c1)CCN2S(=O)(=O)c1ccccc1)c1ccc2c(c1)OCCO2`, the max activation in [1] was 122%. Further, the Activity in data set [2] came to 0.093 µM.
In data set [1], `CS(=O)(=O)N1CCc2c1cc(F)c(S(=O)(=O)c1ccc3c(c1)OCCO3)c2F` came in with a max activation of 78%. In addition, the Activity in [2] worked out at 0.079 µM.
Turning to `CCS(=O)(=O)N1CCc2cc(C(=O)CSc3ccc(F)cc3F)ccc21`, the max activation in data set [1] was 171%. In data set [2], the Activity is 4.1 µM.
The compound `CC1Cc2cc(C(=O)CSc3ccc4c(c3)OCCO4)ccc2N1S(C)(=O)=O` (racemic) came in with a max activation in data set [1] of 164%. In addition, the Activity in data set [2] was determined as 0.55 µM. This compound showed a half-life at 1 µM in data set [7] (liver microsomes) of 3.4 min.
In turn, `CC(C)CS(=O)(=O)N1Cc2ccc(S(=O)(=O)c3ccc4c(c3)OCCO4)cc2C1` displayed a max activation in data set [1] of 91.5%. The Activity in data set [2] was 0.189 µM.
For `CCN(c1ccc(S(=O)(=O)c2ccc3c(c2)OCCO3)c(C)c1)S(C)(=O)=O`, in that order: 160% and 2.7 µM.
In the case of `O=S(=O)(c1ccc2c(c1)CN(S(=O)(=O)c1ccccc1)C2)c1ccc2c(c1)OCCO2`, the max activation in [1] is 140%. In addition, the Activity in data set [2] was 0.061 µM.
For `CC1Cc2cc(S(=O)(=O)c3ccc4c(c3)OCCO4)ccc2N1S(=O)(=O)c1ccccc1` (racemic), in that order: 134% and 0.6 µM.
For the compound `CS(=O)(=O)N1CCc2cc(S(=O)(=O)c3ccc4c(c3)OCCO4)ccc21`, the max activation was 106% in data set [1], 34% in data set [8] and 33% in data set [10]. In addition, the Activity in [2] is 0.045 µM; in data set [9] it was above 100 µM; in data set [11] it was above 100 µM. Also, the fraction unbound at 5 h, 1 µM in data set [3] is 0.059. For the same compound, at hERG (KCNH2), the inhibition at 0.05 h, 1 µM is 9%. Further, the max activation entry in data set [12] is “inactive”. Besides, the outcome in data set [13] was inactive. The efflux ratio at 1.5 h, 10 µM in data set [4] turned out to be 1.14. Also, the basolateral-to-apical permeability (Papp B→A) at 1.5 h, 10 µM in data set [5] stood at 43 ×10⁻⁶ cm/s. The apparent permeability from apical to basolateral (Papp A→B) at 1.5 h, 10 µM in data set [6] came to 37.5 ×10⁻⁶ cm/s. Besides, the half-life at 1 µM in data set [7] (microsomes) worked out at 26 min.
In the case of `CS(=O)(=O)Nc1ccc(C(=O)CSc2ccc3c(c2)OCCO3)cc1`, in data set [1], the max activation was determined as 140%. Besides, the Activity in data set [2] worked out at 2.5 µM. Also, the half-life at 1 µM in data set [7] (microsomes) turned out to be 3.3 min.
Consider `O=S(=O)(c1ccc2c(c1)CCN2S(=O)(=O)C1CC1)c1ccc2c(c1)OCCO2`, for which, in data set [1], the max activation is 105%. Besides, the Activity in [2] was 0.017 µM.
For `O=P(O)(O)OC[C@H]1O[C@@](O)(COP(=O)(O)O)[C@@H](O)[C@@H]1O`, in that order: 148% and 0.08 µM.
In the same order, the values of `CCS(=O)(=O)N1CCc2cc(S(=O)(=O)c3ccc4c(c3)OCCO4)ccc21` are 89% and 0.027 µM.
Turning to `CS(=O)(=O)N1Cc2ccc(S(=O)(=O)c3ccc4c(c3)OCCO4)cc2C1`, the max activation in [1] stood at 125%. Further, in data set [2], the Activity stood at 0.017 µM. Also, the fraction unbound at 5 h, 1 µM in data set [3] was 0.091. The compound also gave an inhibition at 0.05 h, 1 µM at hERG (KCNH2) of 7.3%. In addition, the efflux ratio at 1.5 h, 10 µM in data set [4] was found to be 1.06. In data set [5], the Papp B→A at 1.5 h, 10 µM turned out to be 32.4 ×10⁻⁶ cm/s. Further, the apparent permeability from apical to basolateral (Papp A→B) at 1.5 h, 10 µM in data set [6] amounted to 30.4 ×10⁻⁶ cm/s. This compound also returned a half-life at 1 µM in data set [7] (liver microsomes) above 45 min.
The compound `CC1Cc2cc(NS(=O)(=O)c3ccc4c(c3)OCCO4)ccc2N1S(C)(=O)=O` (racemic) displayed a max activation in data set [1] of 32.5%. For the same compound, the Activity in data set [2] is above 100 µM.
In [1], `CC1Cc2cc(S(=O)(=O)c3ccc4c(c3)OCCO4)ccc2N1S(=O)(=O)Cc1ccccc1` (racemic) showed a max activation of 111%. In addition, in data set [2], the Activity turned out to be 1.6 µM.
As to `CC1Cc2cc(C(=O)c3ccc4c(c3)OCCO4)ccc2N1S(C)(=O)=O` (racemic), in [2], the result was inactive.
With `O=S(=O)(c1ccc2c(c1)CCN2S(=O)(=O)c1cccc(F)c1)c1ccc2c(c1)OCCO2`, the max activation in data set [1] was 87%. Moreover, in data set [2], the Activity stood at 0.03 µM.
Turning to `CCS(=O)(=O)N1Cc2ccc(S(=O)(=O)c3ccc4c(c3)OCCO4)cc2C1`, the max activation in [1] came to 35%. Also, the Activity in [2] came to 0.02 µM.
